The results in this text go back to ChEMBL document CHEMBL4017537, “Discovery of a Potent and Specific M. tuberculosis Leucyl-tRNA Synthetase Inhibitor: (S)-3-(Aminomethyl)-4-chloro-7-(2-hydroxyethoxy)benzo[c][1,2]oxaborol-1(3H)-ol (GSK656)” (J Med Chem, 2017).

SMILES strings stand for the structures. ≈ marks a conversion by molar mass, not a printed value.

One data set deals with T1, Leucine--tRNA ligase (Mycobacterium tuberculosis (strain ATCC 25618 / H37Rv), UniProt P9WFV1).
T1 sequence (P9WFV1 whole entry): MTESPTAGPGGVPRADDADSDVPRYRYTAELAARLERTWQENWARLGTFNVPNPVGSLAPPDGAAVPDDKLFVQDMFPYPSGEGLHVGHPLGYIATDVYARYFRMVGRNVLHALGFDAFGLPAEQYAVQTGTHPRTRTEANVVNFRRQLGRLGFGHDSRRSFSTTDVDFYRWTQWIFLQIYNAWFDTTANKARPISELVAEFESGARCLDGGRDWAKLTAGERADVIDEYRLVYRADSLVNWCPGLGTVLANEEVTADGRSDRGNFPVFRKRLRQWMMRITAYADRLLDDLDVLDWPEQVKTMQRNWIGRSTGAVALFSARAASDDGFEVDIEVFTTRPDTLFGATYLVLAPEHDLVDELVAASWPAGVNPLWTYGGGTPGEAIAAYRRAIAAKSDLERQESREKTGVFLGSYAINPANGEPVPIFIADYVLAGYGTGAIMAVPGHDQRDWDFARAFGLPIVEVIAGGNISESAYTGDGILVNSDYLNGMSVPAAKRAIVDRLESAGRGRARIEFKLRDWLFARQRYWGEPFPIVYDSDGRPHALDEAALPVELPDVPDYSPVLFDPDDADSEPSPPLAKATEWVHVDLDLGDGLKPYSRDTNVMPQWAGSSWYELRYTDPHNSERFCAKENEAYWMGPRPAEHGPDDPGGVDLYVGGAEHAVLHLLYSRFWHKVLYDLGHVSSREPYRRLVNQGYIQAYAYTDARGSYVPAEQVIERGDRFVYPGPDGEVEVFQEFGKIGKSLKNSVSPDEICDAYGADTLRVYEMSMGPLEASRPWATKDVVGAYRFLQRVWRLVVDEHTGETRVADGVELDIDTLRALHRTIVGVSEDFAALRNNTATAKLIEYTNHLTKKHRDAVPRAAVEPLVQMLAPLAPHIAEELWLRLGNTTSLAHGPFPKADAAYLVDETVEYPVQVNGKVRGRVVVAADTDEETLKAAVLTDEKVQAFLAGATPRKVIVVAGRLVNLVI
As to the kind of experiment: Inhibition of Mycobacterium tuberculosis H37Rv N-terminal 6His-tagged LeuRS expressed in Escherichia coli BL21(DE3) assessed as L-[14C]leucine incorporation in to Escherichia coli tRNA after 20 mins by liquid scintillation counting analysis. The procedure, abridged:
(§1)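 N-terminal His6-tagged LeuRS expressed in E. coli BL21(DE3), codon-optimized. 50 mM HEPES-KOH pH 8.0, 30 mM MgCl2, 30 mM KCl, 13 μM L-[14C]leucine, 15 μM tRNA (E. coli total; brewer's yeast for human cytoplasmic enzyme), 0.02% BSA, 1 mM DTT, 30 °C. Inhibitor preincubated 20 min, started with 4 mM ATP, TCA-quenched after 7 min, filtered, scintillation counted; four-parameter logistic IC50.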

For the next data set, the system named is HepG2. As to the kind of experiment: Cytotoxicity against human HepG2 cells assessed as reduction in cell viability after 48 hrs by CellTiter-Glo assay. To be noted: HepG2, 48 h. Format: cell-based. A digest of the protocol: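 HepG2 cells seeded at 10 000/well in EMEM with 5% FCS and 2 mM glutamine. After 24 h, ten 1:2 serial compound dilutions (0.5% DMSO final) added in duplicate for 48 h. Read-out by CellTiter-Glo luminescence per table footnote; the method text also describes resazurin fluorescence (ex 515/em 590 nm). Sigmoidal variable-slope fit.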

Data set [1] deals with Leucine--tRNA ligase, cytoplasmic (Homo sapiens, UniProt Q9P2J5). As to the kind of experiment: Inhibition of cytoplasmic LeuRS in human HepG2 cells assessed as reduction in protein synthesis preincubated for 48 hrs followed by L-[14C]leucine addition measured after 3 hrs by liquid scintillation counting analysis. It counts as cell-based. A digest of the protocol:
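HepG2 cells in DMEM/10% FCS, 3000 cells/well, exposed to compound dilutions (0.5% DMSO final) for 48 h at 37 °C. Medium then replaced with fresh medium containing 0.5 μCi L-[14C]leucine and the same compound levels for 3 h. Cells trypsinised, precipitated in ice-cold 20% TCA, filtered, washed, scintillation counted; curve-fit EC50; mean of at least duplicates.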

The subject of data set [2] is Mycobacterium tuberculosis. Description: Antimicrobial activity against Mycobacterium tuberculosis H37Rv infected in C57BL/6J mouse assessed as 2 log reduction in bacterial load in lungs administered qd for 8 consecutive days starting on day 1 post infection measured 24 hrs post last dose. Format: functional.
Data set [3] has as its target T2, Leucine--tRNA ligase, mitochondrial (Homo sapiens, UniProt Q15031).
T2 sequence (Q15031 whole entry): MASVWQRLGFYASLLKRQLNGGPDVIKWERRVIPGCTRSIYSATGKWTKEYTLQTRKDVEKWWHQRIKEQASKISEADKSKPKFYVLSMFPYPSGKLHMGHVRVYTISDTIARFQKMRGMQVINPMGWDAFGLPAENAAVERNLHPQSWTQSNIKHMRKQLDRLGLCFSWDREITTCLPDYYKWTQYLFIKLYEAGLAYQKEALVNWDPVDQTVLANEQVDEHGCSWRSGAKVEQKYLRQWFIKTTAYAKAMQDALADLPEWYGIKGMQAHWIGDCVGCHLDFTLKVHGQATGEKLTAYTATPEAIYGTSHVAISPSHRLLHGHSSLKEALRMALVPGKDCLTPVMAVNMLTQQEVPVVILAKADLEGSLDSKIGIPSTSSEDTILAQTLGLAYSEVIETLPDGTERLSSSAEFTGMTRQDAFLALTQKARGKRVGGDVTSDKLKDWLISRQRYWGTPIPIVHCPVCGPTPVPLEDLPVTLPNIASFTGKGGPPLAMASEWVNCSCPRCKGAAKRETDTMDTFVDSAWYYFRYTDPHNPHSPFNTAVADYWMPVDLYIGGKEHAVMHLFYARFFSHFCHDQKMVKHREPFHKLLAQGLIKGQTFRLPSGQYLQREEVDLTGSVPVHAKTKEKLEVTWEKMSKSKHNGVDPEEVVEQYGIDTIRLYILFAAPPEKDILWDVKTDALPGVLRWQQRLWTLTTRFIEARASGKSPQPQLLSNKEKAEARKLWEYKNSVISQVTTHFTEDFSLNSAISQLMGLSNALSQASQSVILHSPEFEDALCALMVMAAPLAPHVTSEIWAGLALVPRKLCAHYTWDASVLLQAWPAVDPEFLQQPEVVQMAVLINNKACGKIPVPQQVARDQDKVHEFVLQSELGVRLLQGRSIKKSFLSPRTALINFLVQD
Description: Inhibition of human N-terminal 6His-tagged mitochondrial LeuRS expressed in Escherichia coli BL21(DE3) assessed as L-[14C]leucine incorporation in to Escherichia coli tRNA after 20 mins by liquid scintillation counting analysis. A digest of the protocol:
as §1

Data set [4] deals with Mycobacterium tuberculosis. Description: Antimicrobial activity against Mycobacterium tuberculosis H37Rv. Format: functional.
A further data set deals with cytoplasmic LeuRS. Description: Selectivity index, ratio of EC50 for inhibition of cytoplasmic LeuRS in HepG2 cells assessed as reduction in protein synthesis to MIC for Mycobacterium tuberculosis H37Rv. Format: toxicity, cell-based. The settings on record: human, read-out: Selectivity Index. The procedure, abridged:
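Ratio of HepG2 protein-synthesis EC50 to MIC against M. tuberculosis H37Rv.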

Data set [5] can be described thus: Toxicity in mouse. It counts as organism-based. To be noted: in vivo.

Leucine--tRNA ligase, cytoplasmic, sequence (Q9P2J5 whole entry): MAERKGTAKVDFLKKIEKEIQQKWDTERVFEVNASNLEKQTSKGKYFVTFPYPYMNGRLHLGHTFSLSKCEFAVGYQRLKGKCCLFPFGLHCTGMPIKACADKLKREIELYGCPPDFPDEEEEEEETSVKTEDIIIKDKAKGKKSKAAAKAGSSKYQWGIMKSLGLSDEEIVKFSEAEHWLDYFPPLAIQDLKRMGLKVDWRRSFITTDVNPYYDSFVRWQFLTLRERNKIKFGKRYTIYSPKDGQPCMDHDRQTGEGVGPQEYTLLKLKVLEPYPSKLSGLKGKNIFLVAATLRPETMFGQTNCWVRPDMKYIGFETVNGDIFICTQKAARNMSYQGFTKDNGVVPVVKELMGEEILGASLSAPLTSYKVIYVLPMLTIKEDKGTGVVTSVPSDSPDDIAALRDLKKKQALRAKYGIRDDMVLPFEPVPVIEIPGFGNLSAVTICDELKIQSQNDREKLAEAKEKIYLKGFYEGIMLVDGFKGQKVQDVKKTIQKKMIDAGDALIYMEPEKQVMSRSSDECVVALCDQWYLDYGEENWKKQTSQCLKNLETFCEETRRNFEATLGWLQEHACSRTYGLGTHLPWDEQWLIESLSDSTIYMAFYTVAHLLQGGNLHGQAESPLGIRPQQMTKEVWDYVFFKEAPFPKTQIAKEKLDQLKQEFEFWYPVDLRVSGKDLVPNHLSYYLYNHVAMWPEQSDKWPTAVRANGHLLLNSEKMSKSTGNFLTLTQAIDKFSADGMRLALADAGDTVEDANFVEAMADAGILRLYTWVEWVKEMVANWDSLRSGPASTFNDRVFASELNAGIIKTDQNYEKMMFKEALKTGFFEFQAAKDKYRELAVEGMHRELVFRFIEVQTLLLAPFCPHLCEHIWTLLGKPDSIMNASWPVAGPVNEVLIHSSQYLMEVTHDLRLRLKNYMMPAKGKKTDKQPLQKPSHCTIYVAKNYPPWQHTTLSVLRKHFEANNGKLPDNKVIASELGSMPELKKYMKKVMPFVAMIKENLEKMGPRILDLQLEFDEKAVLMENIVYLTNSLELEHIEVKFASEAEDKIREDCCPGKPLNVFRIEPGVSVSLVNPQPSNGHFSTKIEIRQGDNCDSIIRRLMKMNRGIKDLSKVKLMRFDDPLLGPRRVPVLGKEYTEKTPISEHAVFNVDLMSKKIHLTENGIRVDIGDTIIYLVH

In general, IC50 refers to the point on the concentration scale where inhibition reaches its midpoint. Broadly, the EC50 is the concentration giving half of the maximal effect. One may read the MIC as the smallest concentration in the dilution series that meets the test's criterion for growth inhibition. The low end stands for a more susceptible organism, the high end for a less susceptible organism. As to `CCOc1ccc(Br)c2c1B(O)O[C@@H]2CN`, the IC50 on Leucine--tRNA ligase is 0.075 µM; in data set [3], more than 300 µM. The EC50 is 47.1 µM in the data set with HepG2 and 30.5 µM in data set [1]. For the same compound, the ED99 in data set [2] is less than 1 mg/kg. In addition, the MIC in data set [4] worked out at 0.1 µM (≈ 0.0286 µg/mL). Also, in the data set with cytoplasmic LeuRS, the selectivity ratio was found to be 305.

Regarding `Cl.NC[C@H]1OB(O)c2c(OCCO)ccc(Cl)c21`, the half-maximal inhibitory concentration (IC50) is 0.2 µM at Leucine--tRNA ligase and more than 300 µM in data set [3]. Besides, the EC50 came out at 381 µM with HepG2 and 137 µM in data set [1]. The compound further displayed an MTD in data set [5] of 300 mg/kg. In addition, in data set [2], the ED99 is 0.4 mg/kg. This compound came in with an MIC in data set [4] of 0.08 µM. In the data set on cytoplasmic LeuRS, the selectivity ratio was 1710.
